PubChem BioAssay
Activity calls are given as the source filed them.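 Rule for the calls, unless noted: active = viability loss from added drug above about 55%, and viability with drug at most 40%, in both replicates (limit read from the data, passing the limit was not always enough); inconclusive = both conditions met in only one replicate; inactive = neither replicate meets both conditions.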

How the values were obtained:
[1] = reducers of endogenous Her2 protein level, primary screen, SKBR3 breast tumor cells, AlphaScreen, ATP viability (AID 461;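 active = Her2 level under about 52% in both replicate screens, with viability over 70% of control, limit read from the data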;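 for Her2 level: lower value means less Her2 protein in the cells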;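 for viability: percent of carrier control wells set as 100% viability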); details: 18-24 h, measured here: SKBR3 viability, ATP luminescence, at 10 µM
[2] = target: Receptor tyrosine-protein kinase erbB-2 (Homo sapiens) (UniProt P04626); test: as above; details: 18-24 h, at 10 µM, stronger effect = lower value
[3] = SK-BR-3 cell growth inhibitors, pilot screen, 24 h, human (AID 572;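 active = viability at or below 10% of carrier control in both of two separate runs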;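 note: compound exposure lasted between 18 and 24 h rather than exactly 24 h; 100% = carrier-treated control wells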); details: SK-BR-3 viability, CellTiter-Glo luminescence, at 10 µM, stronger effect = lower value
[4] = HUVEC growth inhibition – cell-based, human, primary screen (AID 575;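 active = viability at or below 30% in both replicate assays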;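 note: 100% = median of untreated cell wells with 0.1% DMSO on each plate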); details: HUVEC proliferation, CellTiter-Glo luminescence, 72 h; at 10 µM; stronger effect = lower value
Summary of the method: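 System – primary HUVEC, no more than 12 passages · Medium – Low-serum (2% FBS) EBM, supplemented · Times – 72 h exposure, 37 °C, 5% CO2, 30 min RT equilibration · Measured by – luminescent ATP assay · Read-out – % viability relative to median vehicle-well signal on each plate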

[5] = growth inhibitors of H69AR lung tumor, primary screen, human, duplicate replicates (AID 580;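 active = viability at or under a set limit in both replicates, limit being median viability minus 3 SD, cut at about 48% in these data, passing the limit was not always enough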;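 note: 100% = mean luminescence of untreated wells and 0% = no signal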); details: H69AR lung tumor cells viability, ATP luminescence, 72 h; at 10 µM; stronger effect = lower value
[6] = reversal of MRP1-mediated doxorubicin resistance, pilot screen, H69AR cells, doxorubicin co-treatment (AID 601); details: CellTiter-Glo, 72 h, at 10 µM; for differential viability (reversal): stronger effect = higher value
[7] = 384-well plate pilot, post-Golgi transport modulator project, inhibition of yeast transport mutant growth (AID 636; in the data active = inhibition above about 31%); details: absorbance 615 nm, about 18 h, stronger effect = higher value
[8] = growth suppression of yeast trafficking mutant, preliminary HTS, modulators of trafficking downstream of Golgi apparatus project, 1536-format plate, OD 615 nm (AID 637; in the data active = inhibition above about 30%); details: yeast transport mutant growth, absorbance 615 nm, 18 h; stronger effect = higher value
[9] = H69AR cells + 2 uM doxorubicin, measured here: viability with 2 uM doxorubicin, stronger effect = lower value
[10] = H69AR cells, compound alone cytotoxicity

Receptor tyrosine-protein kinase erbB-2 (Homo sapiens), sequence (P04626 whole entry, looked up): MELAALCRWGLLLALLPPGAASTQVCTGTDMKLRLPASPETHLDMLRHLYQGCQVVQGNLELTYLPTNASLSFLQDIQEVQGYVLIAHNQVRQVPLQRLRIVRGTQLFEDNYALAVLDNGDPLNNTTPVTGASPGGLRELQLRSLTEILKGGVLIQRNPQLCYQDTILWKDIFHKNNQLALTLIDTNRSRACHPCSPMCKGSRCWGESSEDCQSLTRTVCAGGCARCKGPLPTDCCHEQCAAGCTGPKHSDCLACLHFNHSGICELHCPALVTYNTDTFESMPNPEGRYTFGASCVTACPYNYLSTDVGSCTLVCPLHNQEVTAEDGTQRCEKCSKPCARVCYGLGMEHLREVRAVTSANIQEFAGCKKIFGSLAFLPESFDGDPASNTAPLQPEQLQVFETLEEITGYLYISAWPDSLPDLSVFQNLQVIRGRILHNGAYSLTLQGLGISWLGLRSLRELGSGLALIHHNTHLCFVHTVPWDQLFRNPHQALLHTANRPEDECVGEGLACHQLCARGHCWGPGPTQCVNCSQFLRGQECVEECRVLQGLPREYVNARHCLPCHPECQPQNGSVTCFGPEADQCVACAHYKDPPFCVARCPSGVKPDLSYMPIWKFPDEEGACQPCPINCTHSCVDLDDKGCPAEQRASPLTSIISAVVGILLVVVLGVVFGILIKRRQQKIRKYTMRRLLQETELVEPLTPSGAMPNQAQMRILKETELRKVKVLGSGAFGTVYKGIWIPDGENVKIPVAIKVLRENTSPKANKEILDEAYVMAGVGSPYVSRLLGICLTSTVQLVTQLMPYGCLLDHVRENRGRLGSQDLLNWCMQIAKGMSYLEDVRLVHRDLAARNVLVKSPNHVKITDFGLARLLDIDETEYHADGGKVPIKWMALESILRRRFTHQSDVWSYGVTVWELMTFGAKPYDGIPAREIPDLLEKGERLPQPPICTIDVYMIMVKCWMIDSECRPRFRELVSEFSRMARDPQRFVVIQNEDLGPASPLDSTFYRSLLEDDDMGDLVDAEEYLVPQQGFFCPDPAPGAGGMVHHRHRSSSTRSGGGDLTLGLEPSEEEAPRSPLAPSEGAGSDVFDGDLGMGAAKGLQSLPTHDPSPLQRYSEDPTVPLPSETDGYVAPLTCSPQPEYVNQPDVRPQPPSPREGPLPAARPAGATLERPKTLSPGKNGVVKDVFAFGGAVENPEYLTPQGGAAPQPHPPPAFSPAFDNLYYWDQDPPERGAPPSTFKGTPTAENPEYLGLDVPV

Structure (SMILES) | viability [1] | Her2 level [2] | viability [3] | viability [4] | viability [5] | differential viability (reversal) ([6]; H69AR cells + 2 uM doxorubicin) | viability [6, 9] | viability [6, 10] | inhibition [7] | inhibition [8]
CCOC(=O)c1[nH]c2ccccc2c1NC(=O)c1ccco1 | 102% | 79% (inactive) | 102% (inactive) | 106% (inactive) | 80.3% (inactive) | -2.98% (inactive) | 83.2% | 80.3% | -7.03% (inactive) | 4.33% (inactive)
O=c1[nH]c(/C(=N\O)c2ccccc2)no1 | 93.5% | 82% (inactive) | 93.5% (inactive) | 83.2% (inactive) | 73.2% (inactive) | 32.5% (inactive) | 40.7% | 73.2% | -0.39% (inactive) | 5.74% (inactive)
Cc1ccc(S(=O)(=O)Nc2cc(C(=O)O)ccc2N2CCCCC2)cc1 | 112% | 112% (inactive) | 112% (inactive) | 101% (inactive) | 85.6% (inactive) | -1.99% (inactive) | 87.6% | 85.6% | -5.97% (inactive) | 6.07% (inactive)
Cc1csc2nc(CSc3nc4ccccc4o3)c(Br)n12 | 84.5% | 60% (inactive) | 84.5% (inactive) | 85.6% (inactive) | 83% (inactive) | 3.21% (inactive) | 79.8% | 83% | -3.87% (inactive) | 10.5% (inactive)
CCN(Cc1ccccc1)C(c1ccncc1)c1nnnn1C(C)(C)C (stereo not given) | 102% | 76% (inactive) | 102% (inactive) | 99.5% (inactive) | 78.6% (inactive) | -0.555% (inactive) | 79.1% | 78.6% | -5.73% (inactive) | 4.26% (inactive)
CCc1[nH]nc2c1C(c1cccc(OC(=O)N3CCOCC3)c1)C(C#N)=C(N)O2 (stereo not given) | 133% | 124% (inactive) | 133% (inactive) | 103% (inactive) | 89.5% (inactive) | -9.21% (inactive) | 98.8% | 89.5% | -3.42% (inactive) | 0.95% (inactive)
Cc1nn(C)cc1NC(=O)CCSc1nc(-c2ccco2)cc(C(F)(F)F)n1 | 90.5% | 104% (inactive) | 90.5% (inactive) | 102% (inactive) | 87.3% (inactive) | 5.31% (inactive) | 81.9% | 87.3% | -4.4% (inactive) | 23.9% (inactive)
FC(F)(F)c1nnc2ccc(NCn3nnc4ccccc43)nn12 | 102% | 89.5% (inactive) | 102% (inactive) | 83.1% (inactive) | 92.9% (inactive) | 4.94% (inactive) | 88% | 92.9% | -4.61% (inactive) | -1.75% (inactive)
COc1cc(C(=O)Nc2ccc(-n3cnnn3)c(C)c2)cc(OC)c1OC | 105% | 95.5% (inactive) | 105% (inactive) | 99.8% (inactive) | 74% (inactive) | -24.8% (inactive) | 98.8% | 74% | -2.08% (inactive) | -7.3% (inactive)
CN(C(=O)c1ccccn1)c1nnc(-c2ccncc2)s1 | 118% | 92.5% (inactive) | 118% (inactive) | 101% (inactive) | 108% (inactive) | 15.6% (inactive) | 92.8% | 108% | -3.65% (inactive) | -5% (inactive)
C=CC(O)(C#CCN(CC)CC)c1ccccc1 (stereo not given) | 96.5% | 89% (inactive) | 96.5% (inactive) | 102% (inactive) | 99.9% (inactive) | 10.1% (inactive) | 89.9% | 99.9% | -2.03% (inactive) | -0.63% (inactive)
Cc1ccc(Cn2ncc3c(NCCCN4CCOCC4)ncnc32)cc1 | 92.5% | 92.5% (inactive) | 92.5% (inactive) | 96.8% (inactive) | 102% (inactive) | 18.2% (inactive) | 83.6% | 102% | -2.63% (inactive) | 0.32% (inactive)
COc1ccc(C2(C(=O)N3CCCC3)CCOCC2)cc1OC | 88.5% | 126% (inactive) | 88.5% (inactive) | 82.2% (inactive) | 97.2% (inactive) | 9.43% (inactive) | 87.8% | 97.2% | 3.21% (inactive) | -11% (inactive)
O=C(Cn1nc(-c2ccc3c(c2)OCCO3)ccc1=O)Nc1ccc(N2CCOCC2)cc1 | 94% | 108% (inactive) | 94% (inactive) | 112% (inactive) | 110% (inactive) | 16.4% (inactive) | 93.2% | 110% | -3.03% (inactive) | 0.17% (inactive)
C=CCn1cnc2c(NCc3ccccc3)ncnc21 | 85.5% | 94% (inactive) | 85.5% (inactive) | 96.9% (inactive) | 97.1% (inactive) | -3.4% (inactive) | 100% | 97.1% | 1.71% (inactive) | -7.9% (inactive)
Cc1nnc(SCc2cc(=O)[nH]c(N3CCCCC3)n2)s1 | 94% | 86.5% (inactive) | 94% (inactive) | 107% (inactive) | 94.1% (inactive) | 2.25% (inactive) | 91.9% | 94.1% | -7.3% (inactive) | -2.86% (inactive)
Cc1ccc(S(=O)(=O)N2CCCC(C(=O)NC3=NCCS3)C2)cc1 (stereo not given) | 97.5% | 78.5% (inactive) | 97.5% (inactive) | 83% (inactive) | 91.8% (inactive) | 6.39% (inactive) | 85.4% | 91.8% | -6.67% (inactive) | 2.62% (inactive)
CN(C=C1C(=O)CC(C)(C)CC1=O)CCN1CCNCC1 | 120% | 102% (inactive) | 120% (inactive) | 90.3% (inactive) | 96% (inactive) | 10.2% (inactive) | 85.8% | 96% | -4.21% (inactive) | 2.13% (inactive)
CCn1c(SCC(=O)Nc2nc(C)cs2)nnc1-c1ccco1 | 106% | 87.5% (inactive) | 106% (inactive) | 110% (inactive) | 92% (inactive) | 4.38% (inactive) | 87.7% | 92% | -3.33% (inactive) | -2% (inactive)
O=C(CCn1c(=O)sc2ccccc21)NC1=NCCS1 | 84% | 96% (inactive) | 84% (inactive) | 94.6% (inactive) | 91.6% (inactive) | 4.68% (inactive) | 86.9% | 91.6% | -1.87% (inactive) | -6.72% (inactive)
O=C(Cn1nnc(-c2cccc(C(F)(F)F)c2)n1)NC(=O)NCc1ccco1 | 89% | 102% (inactive) | 89% (inactive) | 98.3% (inactive) | 74.1% (inactive) | -3.41% (inactive) | 77.5% | 74.1% | -1.05% (inactive) | -1.82% (inactive)
CCC(=O)N1CCCc2cc(S(=O)(=O)N3CCCc4ccccc43)ccc21 | 89.5% | 76.5% (inactive) | 89.5% (inactive) | 87.2% (inactive) | 77.6% (inactive) | -3.92% (inactive) | 81.5% | 77.6% | -2.76% (inactive) | -2.1% (inactive)
Cc1n[nH]c(C)c1S(=O)(=O)N1CCN(c2ccccn2)CC1 | 99.5% | 108% (inactive) | 99.5% (inactive) | 111% (inactive) | 103% (inactive) | 3.44% (inactive) | 99.8% | 103% | -0.26% (inactive) | -4.29% (inactive)
CCCS(=O)(=O)N1CCCC(C(=O)N2CCC(Cc3ccccc3)CC2)C1 (stereo not given) | 91.5% | 96.5% (inactive) | 91.5% (inactive) | 85.9% (inactive) | 98.7% (inactive) | 1.65% (inactive) | 97.1% | 98.7% | -1.32% (inactive) | 4.92% (inactive)
COc1ccc(S(=O)(=O)NCC(c2cccnc2)N2CCN(c3ccc(F)cc3)CC2)cc1C (stereo not given) | 91.5% | 80% (inactive) | 91.5% (inactive) | 99.1% (inactive) | 87.4% (inactive) | -0.665% (inactive) | 88.1% | 87.4% | -1.04% (inactive) | -0.98% (inactive)
CC(C)(C)C(=O)CCN1C(=O)C2(OCCO2)c2ccccc21 | 104% | 106% (inactive) | 104% (inactive) | 83.9% (inactive) | 103% (inactive) | 9.06% (inactive) | 94.1% | 103% | -1.82% (inactive) | -2.3% (inactive)
COCCCN(C(C)=O)c1nc(-c2ccccc2)cs1 | 91% | 85.5% (inactive) | 91% (inactive) | 65.5% (inactive) | 94% (inactive) | 9.96% (inactive) | 84.1% | 94% | -7.81% (inactive) | -3.17% (inactive)
CC(=O)N(C)C1(c2nnnn2CCOC(=O)Nc2ccc(Cl)cc2)CCCCC1 | 114% | 114% (inactive) | 114% (inactive) | 98.1% (inactive) | 104% (inactive) | 12.5% (inactive) | 91% | 104% | -1.45% (inactive) | -8.33% (inactive)
CCOC(=O)CSc1nc2cccnc2n1-c1ccc(F)cc1 | 108% | 117% (inactive) | 108% (inactive) | 103% (inactive) | 102% (inactive) | 9.83% (inactive) | 92.4% | 102% | -4.8% (inactive) | -8.1% (inactive)
